This note sets out measurements from ChEMBL document CHEMBL5321217, “Identification of pyrrolo[3',4':3,4]cyclohepta[1,2-d][1,2]oxazoles as promising new candidates for the treatment of lymphomas” (Eur J Med Chem, 2023).

A value given as a limit tells only on which side of the number the result lay.

For one assay, the system named is SK-MEL-28. As to the kind of experiment: Antiproliferative activity against human SK-MEL-28 cells assessed as growth inhibition incubated for 72 hrs by MTT assay. In kind it is functional. (In general: Tetrazolium dyes change colour on reduction, which living cells bring about.)
The next assay has as its system EKVX. In words: Antiproliferative activity against human EKVX cells assessed as growth inhibition incubated for 72 hrs by MTT assay. In kind it is functional.
The test system of another assay is TK-10. As to the kind of experiment: Antiproliferative activity against human TK-10 cells assessed as growth inhibition incubated for 72 hrs by MTT assay. In kind it is functional.
A short description of assay [1]: Antiproliferative activity against human HBL1 cells assessed as reduction in cell proliferation at 1 uM measured after 72 hrs by MTT assay relative to control. Type of assay: functional. Further details: scale not given: the % may be the effect or the level left. In short, it runs like this:
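Single-dose screen at 1 μM for 72 h at 37 °C, 5% CO2 (DMSO ≤0.1%). Cells in RPMI-1640 with 20% FBS, seeded at 5,000–10,000 cells/well. MTT added for 4 h, SDS lysis, A570 read with medium-only blanks. Percent proliferation relative to untreated cells, run in triplicate.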

A further assay deals with BT-549. In words: Antiproliferative activity against human BT-549 cells assessed as growth inhibition incubated for 72 hrs by MTT assay. Type of assay: functional.
A further assay concerns UACC-257. As to the kind of experiment: Antiproliferative activity against human UACC-257 cells assessed as growth inhibition incubated for 72 hrs by assay. In kind it is functional.
Assay [2] has as its system VL51. In words: Induction of cell cycle arrest in human VL51 cells assessed as increase in mitotic cells at 1 uM incubated for 24 hrs by PI staining based flow cytometry analysis (reference value: 1.5%). Type of assay: functional. (In flow cytometry, cells or beads pass a laser one at a time.)
A further assay deals with UACC-62. As to the kind of experiment: Antiproliferative activity against human UACC-62 cells assessed as growth inhibition incubated for 72 hrs by assay. In kind it is functional.
The test system of assay [3] is VL51. As to the kind of experiment: Antiproliferative activity against human VL51 cells assessed as cell growth inhibition measured after 72 hrs by MTT assay. In kind it is functional, cell-based. Conditions: VL51, 72 h. In outline:
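Lymphoma cells grown in RPMI-1640 with 20% FBS, seeded at 5,000–10,000 cells/well by doubling time. Doses 0–10 μM, 1:2 serial dilution, DMSO ≤0.1%, 72 h at 37 °C, 5% CO2. MTT (5 mg/mL stock) added for 4 h, SDS lysis, A570 read against medium-only blanks. IC50 from triplicate assays.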

The next assay deals with MDA-MB-435. In words: Antiproliferative activity against human MDA-MB-435 cells assessed as growth inhibition incubated for 72 hrs by MTT assay. In kind it is functional.
For the next assay, the system named is OVCAR-4. In words: Antiproliferative activity against human OVCAR-4 cells assessed as growth inhibition incubated for 72 hrs by MTT assay. Type of assay: functional.
A further assay has as its system SK-MEL-2. As to the kind of experiment: Antiproliferative activity against human SK-MEL-2 cells assessed as growth inhibition incubated for 72 hrs by MTT assay. Type of assay: functional.

`COc1ccc(Cn2cc3c(c2-c2cc(OC)c(OC)c(OC)c2)CCCc2cnoc2-3)cc1N`: the GI50 (commonly the concentration giving 50% growth inhibition) in the assay on SK-MEL-28 was determined as 2930 nM; in the assay on EKVX it was 2670 nM; in the assay with TK-10, 96600 nM; in the assay on BT-549 it was 250 nM; in the assay on UACC-257, 580 nM; in the assay on UACC-62 it was 430 nM. For the same compound, the GI50 with MDA-MB-435 is 240 nM. Moreover, the Activity in assay [1] is on record as over 50%; in the assay on VL51 [2], about 18%. In the assay with VL51 [3], the IC50 (in general, the concentration at which inhibition is half-maximal) worked out at 100 nM.

`COc1ccc(Cn2cc3c(c2-c2cc(OC)c(OC)c(OC)c2)CCCc2cnoc2-3)cc1`: the GI50 in the assay with OVCAR-4 is 4970 nM; in the assay on EKVX, 3000 nM; in the assay with BT-549 it was 480 nM; with SK-MEL-2, 1610 nM; in the assay with UACC-62, 910 nM; with MDA-MB-435, 230 nM. The Activity in [1] is recorded as over 50%; in the assay with VL51 [2], about 18%. For the same compound, the IC50 in the assay with VL51 [3] amounted to 400 nM.
